Laboratory results from publication PMC11166183 (Inorganic chemistry, 2024).
Like-named read-outs stand apart in the source and are kept apart here.

Legend:
SK-MEL-28 cells [1] = experiment: Dark cytotoxicity and photocytotoxicity in normoxia, resazurin cell viability; format: cell-based, human
Method in brief: (§1)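 Cells adhered 3–5 h at 37°C, then were dosed at 1 nM to 300 μM. After a 13–22 h DLI, light plates received 100 J cm−2 of broadband visible (400–700 nm, 21 mW cm−2), green (523 nm) or red (633 nm, ±2.5 nm, 18 mW cm−2) light. Dark plates stayed incubated. Viability was read by resazurin after 24 h at 37°C. EC50 came from sigmoidal fits; PI = dark EC50/light EC50.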

A549 cells = experiment: as above; format: cell-based, human
Method in brief: as §1

[2] = Lipophilicity by shake-flask method; format: physicochemical; conditions: chloride salts, 1-octanol / 10 mM phosphate buffer pH 7.4
SK-MEL-28 cells [3] = experiment: Dark cytotoxicity and photocytotoxicity in hypoxia; format: cell-based, human; conditions: hypoxia 1% O2, regardless of light treatment
Method in brief: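 Cells were moved to a 1% O2 chamber for 2–3 h after adhesion, then dosed (1 nM to 300 μM). After an 18 h DLI, dissolved O2 was checked by optical probe. Light plates were sealed with low-permeability film and illuminated outside the chamber (~1.5 h). All plates were then held in normoxia (37°C, 5% CO2) for 20–23 h before resazurin read-out. EC50 came from sigmoidal fits; PI = dark/light ratio. Each run was done in triplicate.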

[4] = any light condition (visible, 523 nm, 633 nm; 100 J cm−2), normoxia
[5] = read-out: dark EC50, no light, normoxia

log Do/w [2] | Substance | drop in activity with green light versus visible light (SK-MEL-28 cells [1]; 523 nm vs visible, normoxia) [fold] | PI (dark EC50 / green EC50) (SK-MEL-28 cells [1]; 523 nm, 100 J cm−2, normoxia, representative replicate (repeat 0)) | EC50 (SK-MEL-28 cells [1]; read-out: green EC50, 523 nm, 100 J cm−2, normoxia, representative replicate (repeat 0)) [µM] | enhancement in visible photocytotoxicity relative to Ru-1T (SK-MEL-28 cells [1]; visible light, normoxia) [fold] | EC50 (A549 cells; read-out: visible EC50, visible light 400–700 nm, 100 J cm−2, normoxia) [µM] | PI (dark EC50 / visible EC50) (A549 cells; visible light 400–700 nm, 100 J cm−2, normoxia) | photocytotoxic effect (SK-MEL-28 cells [3]) | photocytotoxic activity (SK-MEL-28 cells [1]; [4]) | EC50 (SK-MEL-28 cells [1]; [5]) [µM] | photocytotoxic activity (A549 cells; [4]) | EC50 (A549 cells; [5]) [µM]
positive | rac-[Ru(4,4′-btfmb)2(IP-2T)](Cl)2 [Ru-2T] | 3 | 91 | 1.9 | 36 | 1.37 | 127 | – | – | – | – | –
– | rac-[Ru(4,4′-btfmb)3](Cl)2 [[Ru(4,4′-btfmb)3]^2+, reference compound] | – | – | – | – | – | – | no photocytotoxic effect | inactive | > 300 | inactive | > 300
